Results: ChEMBL document CHEMBL4513216, “Probing the Open Global Health Chemical Diversity Library for Multistage-Active Starting Points for Next-Generation Antimalarials” (ACS Infect Dis, 2020)

Assay: Toxicity liver stage against HepG2, at 10uM
Type: cell-based
Parameters: test concentration 10 uM, cell line HepG2-A16-CD81EGFP
Settings: human, HepG2-A16-CD81EGFP cells; read-out: INHIBITION
How it was run: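 Uninfected HepG2-A16-CD81EGFP cells, 3 × 10^3 per well, 1536-well, plated on prespotted compound at 10 μM final, parasite-free screening media added to match infected plates; puromycin 10 μM positive, DMSO 0.5% negative; run in parallel with 48 h PbLuc assay at 37 °C, 5% CO2; viability by CellTiter-Glo luminescence, normalized to controls.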

SMILES | cytotoxicity at 10 µM [%]
O=C(c1ccno1)N1CCOC[C@H](Oc2ccc(C(F)(F)F)cc2)C1 | 1.48
Cc1nc(-c2ccoc2)n(CC(=O)N(C)CC(C)C)c1C | -4.5
O=C1CCNc2ncc(-c3ccccc3Cl)cc2CN1C1CC1 | 8.89
CCOC(=O)[C@@H]1[C@@H](c2ccccc2)CN2CCNC[C@H]12 | 3.8
COc1ccccc1C(=O)N1CC(=O)N(C2CCCCC2)CC(O)C1 (stereo not given) | -3.09
O=S1(=O)CCC(S(=O)(=O)c2cccc(S(=O)(=O)N3CCCCCC3)c2)C1 (stereo not given) | -7.39
COc1ccc(C)cc1NC(=O)Nc1cnc(N2CCOCC2)nc1 | -9.67
CN(C)CCN1Cc2ncn(C)c2C(COCC(=O)N(C)C)C1 (stereo not given) | 7.83
Cc1nnc(NC(=O)C(C)n2ncc(Br)c2C)s1 (stereo not given) | 1.81
COCC(=O)N1CCOC(c2ccc(N(C)C)cn2)C1 (stereo not given) | -13.1
Cc1ncsc1CN1CC[C@H](O)[C@@H](n2cnc3c(N)ncnc32)CC1 | -10.8
COc1cc(F)ccc1NC(=O)NC(C)C(=O)NC(C)(C)C (stereo not given) | -6.1
CC(=O)NCC(=O)Nc1cc(C)n(-c2ccc(Cl)cc2Cl)n1 | -140
Cc1cc(NC(=O)C2CCN(c3ncccc3C#N)CC2)no1 | 3.54
CNS(=O)(=O)c1ccc(CNC(=O)C2CN(C)CCO2)cc1 (stereo not given) | -14.1
Cc1nn(C)c(C)c1CC(=O)N1CCCC(CNS(C)(=O)=O)C1 (stereo not given) | 3.3
NCC1(c2cccc(F)c2)CCOCC1 | -7.87
CCS(=O)(=O)CCCOc1nc(-c2ccccc2Cl)no1 | -6.14
O=C(NS(=O)(=O)c1ccc(Cl)cc1F)c1cccc2c1OCCO2 | -5.33
CCC(CC)C(=O)NCc1cn2cc(Br)ccc2n1 | 5.17
CCOc1cc(NC(=O)N(C)Cc2ncnn2C)ccc1C | 13.4
COC(=O)c1ccc(NC(=O)CCc2ccncc2)c(C)c1 | 7.83
O=C(NCc1cc[nH]n1)N1CCC(Oc2ccccc2Cl)CC1 | 8.16

SMILES | cytotoxicity at 10 µM [%]
Cc1n[nH]c(SCCNC2CCN(c3nc4ccccc4s3)CC2)n1 | -6.92
Cc1nc(N2C[C@@H](CN3CCCN(C)CC3)[C@@H](CO)C2)c2ccsc2n1 | -6.56
COc1ccnc(N2CCC(=O)N(CC3CC3)C(C(C)C)C2)n1 (stereo not given) | 1.73
c1ccc2c(c1)CC(N1CCCC(NCc3ccc4nonc4c3)C1)C2 (stereo not given) | 5.6
Cc1nc(CN(C)c2nccc(C(F)(F)F)n2)cs1 | 1.15
COc1ccc(OC)c(C2CCN(C(=O)C3CCOCC3)C2)c1 (stereo not given) | 5.6
COCC1CCN(c2nc(C(C)(C)C)nc3c2cnn3C)C1 (stereo not given) | -8.44
Cc1nc(CCN)cc(N2CCCN(C(=O)c3ccco3)CC2)n1 | 1.24
CC(C)n1ccnc1CN1CCOC(CC2CCCCC2)C1 (stereo not given) | -138
Cc1nc(-c2ncc(C(=O)NCCNc3ncccc3C)c(O)n2)cs1 | -0.153
CN(C)C(C(=O)NCc1cc(C(C)(C)C)n[nH]1)c1ccc(F)cc1 (stereo not given) | -5.54
CCc1nnc(NCc2cccc(OC)c2OC)o1 | 6.79
CCOCCn1c(=O)[nH]c2cc(C(=O)N(C)CCc3cn[nH]c3)ccc21 | -21.7
CC(=O)c1cc(CC(=O)NCc2ccc(CN(C)C)cc2)cs1 | -11.3
Cc1ccccc1CNC(=O)Cn1nc(-c2ccc(F)cc2)oc1=O | -7.63
CC(=O)N(C)c1nc(CN2CCCC2c2cnn(C)c2)cs1 (stereo not given) | -16.1
Cc1cc(NC(=O)CN2CCCC2c2noc(C(C)C)n2)no1 (stereo not given) | -14.3
O=C(CCNc1ncccn1)N1CCCC(n2cccn2)C1 (stereo not given) | 0.2
c1ccc(CC2CCN(Cc3ccnc(-c4cccnc4)n3)CC2)cc1 | 6.36
COc1ccc(CN2C[C@H]3CN(c4ccsc4)C(=O)[C@H]3C2)cc1 | 22.8
Cc1nc(COCc2cnc3n2CCN(CC2CCC2)C3C)cs1 (stereo not given) | -5.63
c1ccc(CN2CCOCC3(CCN(C4CCOCC4)C3)C2)cc1 (stereo not given) | 3.01
